# From the RNAGym collection of RNA variant scans (doi:10.1126/science.aae0568)
# Variants at the floor of the assay were thinned out.
# B1: tRNA (parent)
# chain: GUUCCGUUGGCGUAAUGGUAACGCGUCUCCCUCCUAAGGAGAAGACUGCGGGUUCGAGUCCCGUACGGAACG
# Variants of: B1
# Test: yeast fitness relative to wild type (ratio to wild type); higher = fitter; tRNA-Arg(CCU), competitive growth, 37 C, YPD
# Method in brief: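 Variants of the tRNA-Arg(CCU) gene were chemically synthesised with a 3% per-site mutation rate across 69 sites and placed at the native genomic locus in Saccharomyces cerevisiae. Six parallel replicates of the pooled strains were competed in YPD at 37°C for 24 hours, and gene amplicons from the start and end populations were read by 100-nucleotide paired-end sequencing. Darwinian fitness relative to wild type was derived from changes in genotype frequencies. Genotypes required ≥ 100 starting reads, and estimates < 0.5 were set to 0.5.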
row,Variant,yeast fitness
1,GUUCCGUUGGCGUCAUGGUAACGCGUCUCCCUCCAAAGGAGAAGACUGCAGGUUCGAGUCCCGUACGGUACG [A14C U35A G50A A69U],≤ 0.5
2,GUUCCGUUGGCGUCAUGGUAACGCGUCUCCCUCCUAAGGAGAAGACUGCGGGUUCGAAUCAGGUACGGAACG [A14C G58A C61A C62G],≤ 0.5
3,GUUCCGUUGGCGUCAUGGUAACGCCUCUCCCUCCUAAGGAGAAGACAGUGGGUUCGAGUCCCCUACGGAACG [A14C G25C U47A C49U G63C],0.561
4,GUUCCGUUGGCGUCAUGGUAACGCGUCUCCCUCCUAAGGAGAAGACUGCGAGUUCGAGUCCCGUACGGAACG [A14C G51A],0.714
5,GUUCCGUUGGCGUCAUGGACACGCGUCUCCCUCCUAAGGAGAAGACUGCGAGUUCGAGCCCCGUACGGAACG [A14C U19A A20C G51A U59C],0.645
6,GUUCCGUUGGCGUCAUGGUAACGCGCCUCCCUCCUGAGGAGAAGACUGCGGGUUCGAGUCCCGUACGGAACG [A14C U26C A36G],≤ 0.5
7,GUUCCGUUGGCGUCAUGGUAACGCGUCUCCCUCCUAAGGAGAAGACUGCGGGUUCAAGUCCCGUACGGAACG [A14C G56A],0.762
8,GUUCCGUUGGCGUCAUGGAACCGCGUCUCCCUCUUAAGAAGAAGACUGCGGGUUCGAGUCCCGUACGGAACG [A14C U19A A21C C34U G39A],0.62
9,GUUCCGUUGGCGUCAUGGUAACGCGUCUCCCGCCUAAGGAGAAGACUGCGGGUUCGAGUCCCGCACGGAACG [A14C U32G U64C],0.532
10,GUUCCGUUGGCGUCAUGGUAACGCCUCUCCCUCCUAAGGAGAAGACUACGGGUUCGAGUCCCGUACGGUACG [A14C G25C G48A A69U],0.553
11,GUUCCGUUGGCGUCAUGGAAAUGCGUCUCCCUCCUAAGGAGAAGCCUGCGGGUUCGAGUCCCGUACGGAACG [A14C U19A C22U A45C],≤ 0.5
12,GUUCCGUUGGCGUCAUGGUAACGCGUCACCCUCCUAAGGAGAAGACUGCGGGUUCGAGUCCCGUACGGAACG [A14C U28A],0.618
13,GUUCCGUUGGCGUCAUGGUAACGCGUCUCCCUCCUAAGGAAAAGACUGCGGGUUCGAGUCCCGUACGGAACG [A14C G41A],0.553
14,GUUCCGUUGGCGUCAUGGCGACGCGUCUCCCUCCUAAGGAGAAGACUGCGGGUUCGAAUCCCGUACGGAACG [A14C U19C A20G G58A],≤ 0.5
15,GUUCCGUUGGCGUCAUGGUAACGCCUGUCCCUCUAAAAGAGAAGACUGCGGGUUCAAGGCCCGUACGGAACG [A14C G25C C27G C34U U35A G38A G56A U59G],≤ 0.5
16,GUUCCGUUGGCGUCAUGGCAACGCGUCUCCCUCCUAAGGAGACCACUACGGGUUCGAGACCUGAACGGAACG [A14C U19C A43C G44C G48A U59A C62U U64A],≤ 0.5
17,GUUCCGUUGGCGUCAUGGUAACGCGUCUCCCUCCUAAGGAGAAGACUGCGGCUUGGAGUCCCGUACGGAACG [A14C G52C C55G],0.546
18,GUUCCGUUGGCGUCAUGGUAACGCGUCUCCCUCCUAAGGAGAAGACUGCGGGUUCGAGUCCCAUACGGAACG [A14C G63A],0.803
19,GUUCCGUUGGCGUCAUGGUAACGCGUCUCCCUCCUAAGGAGAAGACUGCGGGUUCGAGUCCCCUACGGAACG [A14C G63C],0.535

row,Variant,yeast fitness
1,GUUCCGUUGGCGUCAUGGUAACGCGUCUCCCUCCUAAGGAAACGACUGCGGGUUCGAGUCCCGUACGGAACG [A14C G41A A43C],≤ 0.5
2,GUUCCGUUGGCGUCAUGGAAACGCGUCUCCCUCCUAAGGAGAAGACUGUGGGUUCGAGUCCGAUACGGAACG [A14C U19A C49U C62G G63A],≤ 0.5
3,GUUCCGUUGGCGUCACGGUAACGCGUCUCCCUCCUAAGGUGAAGACUGCGCGUUCGAGUCCCGUACGGCACG [A14C U16C A40U G51C A69C],0.639
4,GUUCCGUUGGCGUCAUGGUAACGCGACUCCCUCUUAAGGAGAAGACUGCUGGUUGGAGUCCCGUACGGAACG [A14C U26A C34U G50U C55G],≤ 0.5
5,GUUCCGUUGGCGUCAUGGUAACGCCUCUCCCUCCUAAGGAGAAGACUGCGGGUUCGAGUCCUGUACGGAACG [A14C G25C C62U],≤ 0.5
6,GUUCCGUUGGCGUCACGGUAACGCGUCUCCCUCCUAAGGAGAAGACUGCGGGUUCGAGUCCCGUACGGUACG [A14C U16C A69U],≤ 0.5
7,GUUCCGUUGGCGUCAUGGAAACGCGUCUCCCUCCUAAGGAGAAGCCUGCGGGUUCGAGUCCCGUGCGGAACG [A14C U19A A45C A65G],≤ 0.5
8,GUUCCGUUGGCGUCAUGGAAACGCGUCUCCCUCCUAAGGAGAAGUCUGCGGGUUCGAGUCCCGUACGGAACG [A14C U19A A45U],≤ 0.5
9,GUUCCGUUGGCGUCAUGGUAACGCGUCUCCCGCCUAAGGAGAAGACUGCGGGUUCAAGUCCCGUACGGAACG [A14C U32G G56A],≤ 0.5
10,GUUCCGUUGGCGUCAAGGUAACGCGUCUCCCUCCUAAGGAGAAGACUGCGGGUUCGAGUCCCGUACGGAACG [A14C U16A],0.597
11,GUUCCGUUGGCGUCAGGGUAACGCGUCUCCCUCCUAAGGAGAAGACUGCGGGUUCGAGUCCCGUACGGAACG [A14C U16G],0.609
12,GUUCCGUUGGCGUCACGGUAACGCGUCUCCCUCCUAAGGAGAAGACUGCGGGUUCGAGUCCCGUACGGAACG [A14C U16C],0.724
13,GUUCCGUUGGCGUCAUGGUAACGCCUCUCCCUCCUAAGGAGAAGACAGCGGGUUCGAGUCCCGUACGGAACG [A14C G25C U47A],0.608
14,GUUCCGUUGGCGUCAUGGUAACGCGACUCCCUCAUAAGGAGAAAACUGCGGGUUCGAGUCCCGUACCGAACG [A14C U26A C34A G44A G67C],≤ 0.5
15,GUUCCGUUGGCGUCAUGGUAACGCGUCUCCCUCCUAAGGAGAAGACUACGGGUUCGAAUCCCGUACGGAACG [A14C G48A G58A],1.04
16,GUUCCGUUGGCGUCAUGGUAACGCGUCUCCCUCCUAAGGAGAAGACUGCAGGUUCGAGUCCCCUACGGAACG [A14C G50A G63C],0.522
17,GUUCCGUUGGCGUCAUGGUAACGCGUCUCCCUCCUAAGGAGAAGACUGCGAGUUCGAGUCCCGUACGGUGCG [A14C G51A A69U A70G],≤ 0.5
18,GUUCCGUUGGCGUCAUGGUAACGCCUCUCCCACCUAAGGAGACGACUGCGGGUUCGAGUCCCAUACGGCACG [A14C G25C U32A A43C G63A A69C],≤ 0.5
19,GUUCCGUUGGCGUCAUGGUAACGCGUCUCCCUCCUAAGGAGAAGACUGCGGGUUCGAGUCCCGUACGAAACG [A14C G68A],0.712
